# Test results reported in ChEMBL document CHEMBL1140488, “Influence of 6 or 8-substitution on the antiviral activity of 3-phenethylthiomethylimidazo[1,2-a]pyridine against human cytomegalovirus (HCMV) and varicella-zoster virus (VZV)” (Bioorg Med Chem, 2007).
# Legend:
# [1] = Cytotoxicity against HEL cells assessed as reduction of cell growth after 3 days; type: cell-based; conditions: human
# Outline: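 HEL cell suspensions were added to wells holding serial concentrations of compound and incubated 3 days at 37 °C in humidified CO2. Viable cells were then counted with a Coulter Counter. CC50 is the concentration reducing viable cell number by 50%.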
# Human betaherpesvirus 5 [2] = assay: Antiviral activity against HCMV Davis in HEL cells assessed as reduction of virus plaque formation after 5 days; type: functional, organism-based; conditions: Human betaherpesvirus 5, Davis, 120 h
# Outline: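 Confluent human embryonic lung (HEL) cell monolayers in microtiter plates were inoculated with 100 PFU of HCMV (AD169 or Davis) and left 2 h for adsorption. Residual virus was then removed and compound was added at varying concentrations. Viral cytopathicity was read once it reached completion in untreated infected controls.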
# [3] = Cytotoxicity against HEL cells assessed as alteration in cell morphology after 3 days; type: cell-based; conditions: human
# Outline: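 HEL cell cultures exposed to compound were inspected by microscope for altered morphology. MCC is the minimum concentration causing a microscopically detectable alteration of cell morphology.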
# Human betaherpesvirus 5 [4] = assay: Antiviral activity against HCMV AD169 in HEL cells assessed as reduction of virus plaque formation after 5 days; type: functional, organism-based; conditions: Human betaherpesvirus 5, AD169, HEL, 120 h
# Outline: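 Confluent human embryonic lung (HEL) cell monolayers in microtiter plates were inoculated with 100 PFU of HCMV (AD169 or Davis) and left 2 h for adsorption. Residual virus was then removed and compound was added at varying concentrations. Viral cytopathicity was read once it reached completion in untreated infected controls. EC50 is the concentration inhibiting cytopathicity by 50%.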
# Human alphaherpesvirus 3 [5] = assay: Antiviral activity against TK+ VZV OKA in HEL cells assessed as reduction of virus plaque formation; type: functional, organism-based; conditions: Human alphaherpesvirus 3, OKA
# Human alphaherpesvirus 3 [6] = assay: Antiviral activity against TK- VZV 07/1 in HEL cells assessed as reduction of virus plaque formation; type: functional, organism-based; conditions: Human alphaherpesvirus 3, 07/1, HEL
Structure (SMILES),CC50 at 72 h [1] [µg/mL],EC50 (Human betaherpesvirus 5 [2]) [µg/mL],MCC at 72 h [3] [µg/mL],EC50 (Human betaherpesvirus 5 [4]) [µg/mL],EC50 (Human alphaherpesvirus 3 [5]) [µg/mL],EC50 (Human alphaherpesvirus 3 [6]) [µg/mL]
Cc1cc(-c2ccccc2O)cn2c(CSCCc3ccccc3)cnc12,> 50,> 100,100,> 100,> 20,> 20
Cc1cc(-c2cccc(O)c2)cn2c(CSCCc3ccccc3)cnc12,50,2.2,20,2.2,2.4,3.7
Cc1cc(-c2ccc(O)cc2)cn2c(CSCCc3ccccc3)cnc12,> 50,> 100,≥ 100,> 100,> 20,> 100
COc1cccc(-c2cc(C)c3ncc(CSCCc4ccccc4)n3c2)c1,36,2.5,20,2.2,> 4,> 4
COc1cccc(-c2cc(C)cn3c(CSCCc4ccccc4)cnc23)c1,> 50,10.9,100,10.9,8.3,10.3
Cc1cc(-c2cccc([N+](=O)[O-])c2)cn2c(CSCCc3ccccc3)cnc12,43,4,≥ 100,7.6,5.6,8.3
Cc1cc(-c2cccc([N+](=O)[O-])c2)c2ncc(CSCCc3ccccc3)n2c1,47,> 100,100,> 100,> 20,> 20
Cc1cc(-c2ccc(C#N)cc2)cn2c(CSCCc3ccccc3)cnc12,10.6,2.5,≥ 20,1.8,2.2,2
Cc1cc(-c2cccc(F)c2)c2ncc(CSCCc3ccccc3)n2c1,35,2.2,20,2.2,> 4,> 4
c1ccc(CCSCc2cnc3ccc(-c4ccccc4)cn23)cc1,9.9,> 0.8,4,> 0.8,0.74,> 0.8
Cc1cc(-c2ccccc2)c2ncc(CSCCc3ccccc3)n2c1,33,> 4,20,> 4,> 4,> 4
Cc1cc(-c2ccsc2)cn2c(CSCCc3ccccc3)cnc12,> 50,1.8,≥ 4,> 0.8,1.7,1.8
Cc1cc(-c2cccs2)cn2c(CSCCc3ccccc3)cnc12,32,2.2,20,2.2,4,> 4
Cc1cc(-c2cccs2)c2ncc(CSCCc3ccccc3)n2c1,> 50,2.2,100,2.5,7.8,4
Cc1cc(Br)cn2c(CSCCc3ccccc3)cnc12,28,0.13,≥ 2,0.32,0.48,1.1
Cc1cc(-c2ccccc2)cn2c(CSCCc3ccccc3)cnc12,31,2.2,20,2,3.6,> 4
Cc1cc(-c2ccsc2)c2ncc(CSCCc3ccccc3)n2c1,> 50,2.5,100,2.5,8.9,8.6
Cc1cc(I)c2ncc(CSCCc3ccccc3)n2c1,> 50,1.8,≥ 4,> 0.8,2.6,2.6
COc1ccc(-c2cc(C)cn3c(CSCCc4ccccc4)cnc23)cc1,19.6,2.2,20,2.2,2,3.1
Cc1cc(-c2cccc(C#N)c2)cn2c(CSCCc3ccccc3)cnc12,> 50,2.5,> 100,2.2,> 100,81
Cc1cc(I)cn2c(CSCCc3ccccc3)cnc12,> 50,0.12,≥ 0.8,> 0.16,0.68,0.43
Cc1cc(-c2cccc(O)c2)c2ncc(CSCCc3ccccc3)n2c1,11.4,> 4,20,> 4,1.6,2.9
Cc1cc(-c2ccc(O)cc2)c2ncc(CSCCc3ccccc3)n2c1,13.7,2.2,20,2.2,1.7,2.7
COc1ccc(-c2cc(C)c3ncc(CSCCc4ccccc4)n3c2)cc1,25.8,2.2,20,3.1,2.4,> 4
Nc1nc2c(ncn2COCCO)c(=O)[nH]1 [ACYCLOVIR],> 200,–,> 400,–,–,–
O=c1[nH]c(=O)n([C@H]2C[C@H](O)[C@@H](CO)O2)cc1/C=C/Br [BRIVUDINE],–,–,> 400,–,0.0038,362
Nc1ccn(C[C@@H](CO)OCP(=O)(O)O)c(=O)n1.O.O [CIDOFOVIR],47,0.12,≥ 100,0.1,–,–
Nc1nc2c(ncn2COC(CO)CO)c(=O)[nH]1 [GANCICLOVIR],146,–,100,0.51,–,–
